This passage reports IC50, Ki and Activity results from ChEMBL document CHEMBL3392973, “Insulin-mimetic selaginellins from Selaginella tamariscina with protein tyrosine phosphatase 1B (PTP1B) inhibitory activity” (J Nat Prod, 2015).

For data set [1], the target named is T1, Tyrosine-protein phosphatase non-receptor type 1 (Homo sapiens, UniProt P18031).
T1 sequence (P18031 whole entry): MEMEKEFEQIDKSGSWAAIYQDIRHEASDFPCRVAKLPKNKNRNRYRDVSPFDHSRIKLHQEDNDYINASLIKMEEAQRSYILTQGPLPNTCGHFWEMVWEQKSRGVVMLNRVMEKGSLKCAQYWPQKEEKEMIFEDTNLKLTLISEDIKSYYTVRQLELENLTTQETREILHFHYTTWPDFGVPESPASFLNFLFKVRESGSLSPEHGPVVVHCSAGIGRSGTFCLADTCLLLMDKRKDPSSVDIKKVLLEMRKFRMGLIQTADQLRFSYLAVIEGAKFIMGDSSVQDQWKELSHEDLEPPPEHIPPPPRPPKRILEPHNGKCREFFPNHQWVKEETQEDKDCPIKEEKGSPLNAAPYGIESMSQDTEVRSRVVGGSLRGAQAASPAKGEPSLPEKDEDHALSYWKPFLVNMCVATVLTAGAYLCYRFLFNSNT
The data set can be described thus: Inhibition of human recombinant PTP1B using p-nitrophenylphosphate as substrate. The essentials: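 Human recombinant PTP1B in 50 mM citrate pH 6.0, 0.1 M NaCl, 1 mM EDTA, 1 mM DTT, ± sample, preincubated 10 min at 37 °C. Substrate 2 mM p-NPP, then 20 min at 20 °C, stopped with NaOH, A405. Blank without enzyme corrects for non-enzymatic hydrolysis. IC50 by regression, mean ± SD of three replicates.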

Data set [2] deals with T1, Tyrosine-protein phosphatase non-receptor type 1. The data set can be described thus: Noncompetitive inhibition of human recombinant PTP1B using p-nitrophenylphosphate as substrate by Lineweaver-Burk plot analysis.
Data set [3] can be described thus: Cytotoxicity against mouse NIH/3T3 cells at 50 uM after 48 hrs by MTT assay. The settings on record: nih3t3, 48 h.
The test system of another data set is 3T3-L1 (Mus musculus). As to the kind of experiment: Induction of 2-NBDG uptake in mouse 3T3-L1 adipocyte cells at 5 uM after 24 hrs measured after 30 mins of 2-NBDG by fluorescence assay.
Data set [4] concerns the target T1, Tyrosine-protein phosphatase non-receptor type 1. The data set can be described thus: Uncompetitive inhibition of human recombinant PTP1B using p-nitrophenylphosphate as substrate by Lineweaver-Burk plot analysis.
Data set [5] has the same target. As to the kind of experiment: Mixed-competitive inhibition of human recombinant PTP1B using p-nitrophenylphosphate as substrate by Lineweaver-Burk plot analysis.

SMILES strings stand for the structures. Values joined by “and” are separate entries in the source; they are usually repeats but may differ in a detail not shown here. Equal values may be shown once. Active and inactive are the calls of the source. No cut-off for these calls is given here.

Turning to `OCc1ccc(-c2ccc(O)cc2O)c(C(O)(c2ccc(O)cc2)c2ccc(O)cc2)c1C#Cc1ccc(O)cc1`, the IC50 in data set [1] stood at 21.6 µM. The Ki in data set [2] was determined as 10.3 µM. In addition, the Activity entry in data set [3] was “Non-toxic”. Besides, the outcome in the data set with 3T3-L1 (Mus musculus) was Active.
On to `COCc1ccc(-c2ccc(O)cc2O)c(C(O)(c2ccc(O)cc2)c2ccc(O)cc2)c1C#Cc1ccc(O)cc1`, for which, in data set [1], the IC50 turned out to be 19.4 µM. For the same molecule, the Ki in data set [4] was 15.1 µM. The Activity entry in data set [3] was “Non-toxic”. In addition, in the data set on 3T3-L1 (Mus musculus), the outcome was Active.
For the molecule `O=C1C=CC(=C(c2ccc(O)cc2)c2c(-c3ccc(O)cc3)ccc(CO)c2C#Cc2ccc(O)cc2)C=C1`, in data set [1], the IC50 is 4.6 µM and 15.9 µM. Further, the inhibitory constant (Ki) in data set [5] was 3 µM and 13.9 µM. Besides, the Activity entry in data set [3] is “Non-toxic”. In addition, the outcome in the data set on 3T3-L1 (Mus musculus) was Active.
In the case of `COc1ccc(C(=C2C=CC(=O)C=C2)c2c(-c3ccc(O)cc3)ccc(CO)c2C#Cc2ccc(O)cc2)cc1`, the IC50 in data set [1] came to 11.5 µM. The Ki in data set [5] was 8.9 µM. Also, the result with 3T3-L1 (Mus musculus) was Active.
For the molecule `O=C(O)c1nnc(-c2ccc(-c3ccccc3)cc2)o1`, in data set [1], the IC50 worked out at 0.7 µM.
